Screens: PubChem, several laboratories
RanGTP-Imp inh = inhibitors of RanGTP-importin-beta interaction, primary screen, biochemical, FRET, CFP-Ran, YFP-importin-beta, homogeneous | cell-free CFP-Ran/YFP-importin-beta FRET ratio | inhibition, % (test concentration not listed) | hit rate 1.1% among 300,000;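 active = more than half of the replicate wells show a fall in the fluorescence ratio signal beyond about 16%, limit read from the data, passing the limit was not always enough; inconclusive = exactly half of the replicate wells pass the set limit; inactive = fewer than half of replicates pass the limit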;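 also: 0% = DMSO wells and 100% = Ran loaded with GDP instead of GTP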
Runt-CBFb FRET = Runt domain-CBFb interaction inhibition; Q01196+Q13951; Cerulean-Runt/Venus-CBFb FRET ratio 530/480, 1 h; inhibition, % at 20 µM; hit rate 0.46% among 220,000;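 active = inhibition over about 50% at 20 µM in the single-dose screen, limit read from the data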;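 also: 0% = DMSO wells and 100% = excess unlabeled CBFb competitor control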
Target sequence (Q01196 whole entry, looked up, the tested form may be a part): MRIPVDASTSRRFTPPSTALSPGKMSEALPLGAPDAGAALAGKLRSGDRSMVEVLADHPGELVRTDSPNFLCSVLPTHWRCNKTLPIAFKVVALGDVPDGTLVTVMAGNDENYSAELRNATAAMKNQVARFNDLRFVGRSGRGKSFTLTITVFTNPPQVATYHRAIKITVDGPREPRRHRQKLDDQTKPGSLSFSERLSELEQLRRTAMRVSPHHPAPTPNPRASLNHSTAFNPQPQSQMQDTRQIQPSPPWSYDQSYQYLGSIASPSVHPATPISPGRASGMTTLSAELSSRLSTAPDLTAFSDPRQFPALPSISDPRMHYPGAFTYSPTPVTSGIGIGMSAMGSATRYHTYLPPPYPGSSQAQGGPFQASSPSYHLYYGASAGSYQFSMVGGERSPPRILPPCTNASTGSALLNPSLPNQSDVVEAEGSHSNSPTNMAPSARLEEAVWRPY
Target sequence (Q13951 whole entry, looked up, the tested form may be a part): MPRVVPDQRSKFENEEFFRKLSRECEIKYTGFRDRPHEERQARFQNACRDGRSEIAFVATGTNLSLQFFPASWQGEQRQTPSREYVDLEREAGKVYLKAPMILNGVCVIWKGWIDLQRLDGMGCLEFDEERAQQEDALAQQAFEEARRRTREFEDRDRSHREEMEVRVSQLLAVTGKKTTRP
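Schedule: protein complex preformed 1 h, compound exposure 1 h, room temperature, dark; test system: Cerulean-labeled Runt domain protein; amount: 100 nM per protein; buffer or medium: Tris 50 mM pH 7.5, KCl, K2SO4, 0.01% BSA; read-out: loss of energy transfer signal; detection: FRET fluorescence; controls: 5 µM unlabeled CBFb as full-inhibition high control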
LANA-H2B inh = blocks KSHV LANA binding to histone H2A/H2B. cell-free LANA-H2A/H2B peptide, fluorescence polarization. inhibition, % (concentration not given with the values). hit rate 0.6% among 320,000; in the data active = inhibition mostly above about 10%, no sharp cut-off; inactive = mostly below about 6.7%
CaV13 ICDI inh = Primary screen for inhibitors of IQ motif and Ca2+-dependent inactivation inhibitor domain binding in CACNA1D, Förster resonance energy transfer in living cells, …. AID 743397. HEK cells, CFP/YFP FRET ICDI-IQ, plate reader, 10 min; percent FRET-ratio fall versus neutral wells. inhibition, % at 12.3 µM. hit rate 0.098% among 340,000;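 active = mean replicate inhibition of at least 30% and at least 1% of replicates passing that level; inconclusive = only one of the two criteria is met; inactive = neither criterion is met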;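 also: 0% = median of the neutral control wells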
HDAC3 inh = human HDAC3 inhibition; recombinant HDAC3, fluorogenic peptide/trypsin coupled, fluorescence; inhibition, % at 8.3 µM; hit rate 0.15% among 320,000; O15379; in the data active = inhibition above about 26%, passing the limit was not always enough; inconclusive = no clear call, values can overlap the other calls
Runt-SMMHC FRET = inhibitors of human RUNX1 Runt domain binding to CBFb-SMMHC | inhibition, % at 20 µM | AID 1434 | Cerulean-Runt/Venus-CBFb-SMMHC FRET ratio 530/480, 1 h | hit rate 0.74% among 220,000;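 active = mean inhibition across duplicate retests at 20 µM reaching about 50%, limit read from the data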;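 also: 0% = DMSO wells and 100% = wells with excess untagged CBFb-SMMHC; inhibitors lower the FRET ratio by blocking Runt binding to CBFb-SMMHC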
* hit, by the source's call; i = inactive; ? = inconclusive; . = no result shown; + = active, no number. In the library only some 1.9% were active in any assay of this set; here they are far more common.

SMILES | RanGTP-Imp inh | Runt-CBFb FRET | LANA-H2B inh | CaV13 ICDI inh | HDAC3 inh | Runt-SMMHC FRET
Cc1cccc(N(Cc2ccccc2)C(=O)c2ccc(S(C)(=O)=O)cc2)c1 | 3 | . | 23* | -5 | 6 | .
CN(C)CCNC(=S)Nc1cccc(Cl)c1 | 0 | 2 | 0 | -5 | -4 | -3
CCOCCCNC(=O)c1c(N)n(-c2ccc3c(c2)OCO3)c2nc3ccccc3nc12 | 133* | 12 | 1 | 7 | -5 | 40
Cc1ccc(SCCCCN2CCNCC2)cc1 | 1 | 0 | 18* | -2 | 4 | -7
O=C(CC1S/C(=N/N=C/c2ccco2)NC1=O)Nc1ccccc1 (stereo not given) | 139* | 2 | 4 | -2 | 1 | 17
O=C(CSC1=NCCS1)N1CCN(c2ccc(Cl)cc2)CC1 | -1 | 0 | 3 | -4 | -4 | -4
O=C1CN(C(=O)COC(=O)c2cccc(S(=O)(=O)NCc3ccccc3)c2)c2ccccc2N1 | 3 | -4 | 2 | -4 | -7 | 4
O=C(NCCc1ccc(Cl)cc1)c1ccc2nc[nH]c2c1 | -1 | 2 | -1 | -7 | 3 | -1
COc1ccc2[nH]c3c(C)c4ccncc4c(C)c3c2c1 | 45* | 11 | 0 | . | -1 | 22
COc1ccccc1N1CCN(C2CCN(C3CCC(c4ccccc4)CC3)CC2)CC1 (stereo not given) | -2 | 1 | 1 | . | -12 | -1
O=C(Nc1nc2c(s1)CN(Cc1ccccc1)CC2)C1CCCC1 | -5 | 53* | 1 | -2 | 12 | 118*
CCCc1c(C(=O)Nc2ccc(OC)cc2)cnn1-c1ccccc1 | -1 | 1 | 3 | -4 | 2 | 3
O=C1C2C3CCC(O3)C2C(=O)N1c1cccc(O)c1 (stereo not given) | 33* | . | -3 | -4 | -7 | .
CC1CCCN(S(=O)(=O)c2ccc(NC(=O)Cc3ccc(S(=O)(=O)N4CCOCC4)s3)cc2)C1 (stereo not given) | 1 | . | 0 | -2 | 2 | .
CC(C)n1cc(CN2CCC(Oc3ccc(C(=O)N4CCCC4)cc3)CC2)cn1 | -1 | . | 49* | -10 | 3 | .
Cc1ccc(/C=N/NC(=O)CNC(=O)c2ccc(S(=O)(=O)N3CCCC3)cc2)o1 | 2 | 0 | -3 | 10 | 7 | -2
CC(C)COc1ccc(/C=C2/Sc3ccccc3C2=O)cc1 | 43* | -12 | 0 | 0 | 0 | -34
CCN(CC)c1ncnc2sc(C(=O)N3CCN(c4ccc(OC)cc4)CC3)c(C)c12 | 6 | 0 | 3 | . | -2 | 0
CNC(=O)c1cc2c(=O)n3cc(C)ccc3nc2n(Cc2ccco2)c1=N | . | 88* | . | . | . | 42
COc1cccc(/C(O)=C/c2nc3ccc(C(=O)NCCc4cccc(C)c4)cc3[nH]c2=O)c1 | 43* | -4 | -7 | -5 | 1 | -54
Cc1ccc(OCC(=O)N/N=C/c2cccnc2)cc1C | 0 | . | -3 | -2 | 1 | .
C=CCC[C@H](Cc1ccc(F)cc1)C(=O)OC[C@@H](Cc1c[nH]c2ccccc12)NC(=O)[C@@H](CC=C)CC(=O)N[C@@H](CO)Cc1ccccc1 | . | . | -5 | -12 | 10 | .
CCN1C(=O)CSc2ccc(C(=O)NCc3ccco3)cc21 | 23* | 1 | 1 | -8 | -3 | 7
O=C(O)c1ccccc1C(=O)N(c1ccccc1)c1ccccc1 | 31* | . | 0 | -6 | 6 | .
Cc1noc(C)c1S(=O)(=O)N1CCN(c2ccccc2)CC1 | -3 | -2 | -4 | -3 | 6 | -5
SMILES | RanGTP-Imp inh | Runt-CBFb FRET | LANA-H2B inh | CaV13 ICDI inh | HDAC3 inh | Runt-SMMHC FRET
COc1cc([N+](=O)[O-])ccc1N/C=C/C(=O)c1cccs1 | 26* | -48 | 4 | -11 | 1 | -6
CCC(=O)c1ccc(OC(=O)c2cccs2)cc1 | 1 | . | -1 | -4 | 62* | .
CCOC(=O)COn1c(=O)c(-c2ccc(F)cc2)[n+]([O-])c2ccccc21 | 1 | . | -1 | -17 | -2 | .
CCN(CC)CCCN1C(=O)C(O)=C(C(=O)c2cc3ccccc3o2)C1c1ccccn1 (stereo not given) | . | -1 | 1 | . | -8 | 0
CCOn1c(=O)c(-c2cccs2)[n+]([O-])c2ccccc21 | 21* | 8 | -3 | . | 4 | 10
CCOc1ccc(CNc2ccc3c(c2)ncn3C)cc1 | 9 | 11 | 6 | -4 | -5 | 4
Cc1ccc(S(=O)(=O)c2cc3c(=O)n4ccccc4nc3n(C)c2=N)cc1 | 174* | 97* | -1 | 80* | -26 | 62*
Nc1c(C(=O)NC2CCCCC2)c2nc3ccccc3nc2n1/N=C/c1ccco1 | . | 17 | . | . | . | 52*
COc1ccccc1C(C)NC(=O)C1CCN(S(=O)(=O)c2cccs2)CC1 (stereo not given) | . | . | + | -4 | 1 | .
COC(=O)c1cc(S(=O)(=O)N2CCN(c3ccccc3)CC2)c[nH]1 | 29* | . | -2 | -4 | -9 | .
Nc1ccc2nc(-c3ccccc3)cnc2c1 | -47 | . | 4 | + | -7 | .
COc1ccc(Cl)cc1N(CC(=O)Nc1ccccc1C(=O)NCc1ccco1)S(C)(=O)=O | -1 | 1 | -2 | . | -3 | -5
S=C(Nc1ccc(Nc2ccccc2)cc1)NC1CCCCCC1 | -6 | 3 | -2 | -1 | 8 | 2
COc1cc(C2C(C#N)=C(N)Oc3cc(N(C)C)ccc32)cc2c1OCO2 (stereo not given) | 27* | -9 | -5 | . | 2 | 13
Cc1cccc(NC(=O)/C(C#N)=C/c2cn(CC(=O)NCc3ccco3)c3ccccc23)c1C | 57* | -60 | -1 | -12 | 4 | -46
C=CCn1c(=N)c(C(=O)OCC)cc2c(=O)n3cccc(C)c3nc21 | . | . | -1 | . | -132 | .
COC(=O)C1=C(C)N(Cc2ccco2)C(=O)N[C@@H]1c1ccc(Br)cc1 | -2 | . | 1 | -5 | 8 | .
COc1cc(C(=O)NCCCn2ccnc2)cc(OC)c1OC | 3 | 0 | 11* | -4 | 4 | 0
O=C(NCCN1C(=O)S/C(=C\c2cccnc2)C1=O)C1CC(=O)N(Cc2ccco2)C1 (stereo not given) | -2 | 2 | 6 | -5 | 5 | -3
COc1ccc(CC(=O)Nc2sc3c(c2C(N)=O)CCCC3)cc1 | 3 | . | -4 | -3 | 1 | .
CN(C)c1ccc(/C=N/NC(N)=S)cc1[N+](=O)[O-] | 0 | -2 | 25* | -3 | -4 | 0
Cc1c(O)ccc2cc(S(=O)(=O)c3ccccc3)c(=O)oc12 | 132* | . | 1 | 34* | -124 | .
